hK5 inh: inhibitors of human kallikrein 5 | Q9Y337 | recombinant hK5, fluorogenic AMC substrate cleavage | inhibition, % at 5 µM | 210,000 tested, 0.59% active;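 active = inhibition of 40% or more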;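 also: 0% = enzyme controls without compound and 100% = no-enzyme blanks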
Target sequence (Q9Y337 67-293 limits assumed): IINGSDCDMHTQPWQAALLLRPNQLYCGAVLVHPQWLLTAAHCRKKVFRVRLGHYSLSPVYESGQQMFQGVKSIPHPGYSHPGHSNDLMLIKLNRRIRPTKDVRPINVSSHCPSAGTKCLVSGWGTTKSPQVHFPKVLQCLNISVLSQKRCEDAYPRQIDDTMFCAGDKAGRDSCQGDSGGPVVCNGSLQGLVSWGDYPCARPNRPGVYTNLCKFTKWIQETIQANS
thrombin 1536: blocks human thrombin protease activity; AID 1046; 220,000 tested, 0.26% active; alpha-thrombin, Boc-VPR-AMC fluorogenic substrate cleavage; inhibition, % at 5 µM;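 active = inhibition at or above 40%; inactive = inhibition below 40%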;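 also: 0% = enzyme with no compound and 100% = wells without enzyme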
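Material: Human alpha-thrombin protein | Buffer or medium: pH 7.5 Tris-saline with Tween 20 | Reagent: Boc-VPR-AMC substrate, 15 µM final | Schedule: Reaction at ambient temperature | Detection: AMC fluorescence at 355 nm excitation and 460 nm emission | Evaluation: Percent inhibition scaled between no-compound controls and no-enzyme blanks | Controls: no-compound enzyme wells and no-enzyme blanks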
Rce1 inhib: blocks yeast Ras-converting enzyme | Q03530 | yeast membranes, quenched prenylated peptide cleavage fluorescence | calls only | 290,000 tested, 0.27% active;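 active = fall in fluorescence gain of 50% or more versus controls, with final raw signal at or below 3038400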;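 also: plate controls were neutral control wells for no effect and wells lacking membranes for full effect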
Target sequence (Q03530 whole entry, looked up): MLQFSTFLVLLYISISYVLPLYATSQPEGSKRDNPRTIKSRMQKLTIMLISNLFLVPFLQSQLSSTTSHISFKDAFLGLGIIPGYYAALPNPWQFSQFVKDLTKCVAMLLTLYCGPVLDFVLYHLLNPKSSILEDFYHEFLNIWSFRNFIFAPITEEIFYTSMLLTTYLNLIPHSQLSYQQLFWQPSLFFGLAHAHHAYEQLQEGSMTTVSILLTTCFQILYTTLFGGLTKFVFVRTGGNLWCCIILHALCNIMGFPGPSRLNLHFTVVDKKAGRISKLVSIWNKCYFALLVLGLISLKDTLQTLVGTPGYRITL
FXIIa inh: blocks human coagulation factor XIIa protease activity; P00748; purified FXIIa, Boc-QGR-AMC fluorogenic substrate, 2 h; inhibition, % at 5 µM; 220,000 tested, 0.3% active; AID 800; in the data active = inhibition above about 40%;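 also: 0% = enzyme with no compound and 100% = blank without enzyme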
CTSL1 counter: counter-screen for PFM18AAP inhibitors: inhibitors of F. hepatica cathepsin L1. recombinant F. hepatica cathepsin L1, Z-Leu-Arg-MCA fluorescence. inhibition, % at 5.96 µM. 300,000 tested, 0.49% active;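 active = inhibition above the mean of all tested compounds plus 3 SD, set per screening campaign, cut at about 17% in these data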;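 also: 0% = plate median of test compound wells and 100% = 1 µM Z-Phe-Ala-diazomethylketone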
FXIa inh: factor XIa (human) inhibition; P03951; purified FXIa, Boc-Glu-Ala-Arg-AMC fluorogenic substrate; inhibition, % at 5 µM; 220,000 tested, 0.14% active; AID 798;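 active = inhibition of at least 40%; inactive = inhibition below 40%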;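 also: fluorescence of freed AMC excited at 355 nm; 0% = enzyme without compound and 100% = no enzyme blank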
* marks the source's active call; other numbers are inactive results; i = inactive; / = not tested or not shown; + = active, no number. Compounds with a hit are over-represented: about 1.4% of the library has one in this group of screens.

SMILES	hK5 inh	thrombin 1536	Rce1 inhib	FXIIa inh	CTSL1 counter	FXIa inh
CSc1ccc(/C=C/C(=O)c2ccc(NC(=O)C(C)C)cc2)cc1	-4	-5	i	1	3	-2
Cc1ccc(NC(=O)CNc2ccc(OC(C)C)cc2)cc1	12	-3	i	9	2	-4
Cc1ccsc1/C=N/n1c(-c2ccncc2)n[nH]c1=S	-7	-5	i	0	0	2
CCOC(=O)N1CCC(N2C(=O)c3ccc(C(=O)Nc4cccc(OC)c4)cc3C2=O)CC1	/	/	i	/	1	/
Cc1cc(NS(=O)(=O)c2ccc(N3C(=O)C4C5C=CC(C5)C4C3=O)cc2)nc(C)n1 (stereo unspecified)	-10	0	i	4	-3	67*
Cc1ccc(S(=O)(=O)NC(=O)Nc2cc(C)no2)cc1	/	/	i	/	-2	/
Cc1occc1C(=O)NNC(=S)NCc1ccc(Cl)cc1	3	-25	i	0	1	-5
CCc1cc2c(SCC(=O)N(C)C3CCS(=O)(=O)C3)ncnc2s1 (stereo unspecified)	37	19	i	23	0	51*
O=C(Cc1ccc(N2CCNC2=O)cc1)N1CCCC(Nc2ccc(F)c(F)c2)C1 (stereo unspecified)	/	/	i	/	-3	/
CCCn1c2c(c(O)c(C(=O)Nc3nccs3)c1=O)CCCC2	33	101*	i	15	-8	-4
CC(C)CCOP(=O)(c1ccc(N(C)C)cc1)C(Nc1ccccc1)c1ccc(N(C)C)cc1 (stereo unspecified)	-4	-2	i	11	3	6
CC(C)(C)C(=O)Nc1ccccc1C(=O)N1CCCC1	8	-3	i	9	17*	28
C=CCc1cccc(/C=N/NC(=O)CNc2ccccc2)c1O	-27	46*	i	-2	-4	-11
O=C(COc1ccccc1)N=C1SC2CS(=O)(=O)CC2N1Cc1ccccc1 (stereo unspecified)	/	/	i	/	-6	/
COC(=O)CN(C#N)c1nc(NC(C)C)nc(OC)n1	-6	-1	i	6	80*	0
O=C(CN(C1CCCCC1)C1CCCCC1)N1CCc2ccccc2C1	-4	1	+	-6	1	-2
O=C(CCNS(=O)(=O)c1ccccc1)N1CCN(C(c2ccccc2)c2ccccc2)CC1	/	/	i	/	0	/
O=C(NC1CCCCCCC1)C1c2ccccc2C(=O)N1Cc1cccs1 (stereo unspecified)	-2	1	i	9	-1	0
O=C(CN(c1ccccc1)S(=O)(=O)c1ccccc1)Nc1ccc(F)cc1	/	/	i	/	-2	/
COc1ccc2c(c1)c1ncn(CCN3CCCCC3)c(=O)c1n2C	4	-2	+	5	3	18
CCNc1nc(SC)nc(N(C#N)CC(=O)OC)n1	0	2	i	7	62*	-2
CC(C)C[C@H](NC(=O)C1(c2ccccc2)CCN(C(=O)OC(C)(C)C)CC1)C(=O)N1CCC[C@H]1C(=O)O	/	/	i	/	41*	/
CCOc1cc2c(C#N)c(N(CC)CC)nc(N)c2c(N)n1	/	/	i	/	6	/
CC1CC(C)CN(S(=O)(=O)c2ccc(C(=O)N3CCN(c4ccccc4)CC3)cc2)C1 (stereo unspecified)	40*	4	i	5	3	1
CCOCCc1nn2c(=O)cc(CSCC(=O)Nc3cc(C)cc(C)c3)nc2s1	/	/	i	/	-3	/
SMILES	hK5 inh	thrombin 1536	Rce1 inhib	FXIIa inh	CTSL1 counter	FXIa inh
CC(=O)n1nc(-c2ccc(Cl)cc2)nc1NCc1ccco1	1	47*	/	15	0	-12
COC(=O)c1c(C)oc(C)c(C(=O)OC)c1=O	74*	17	i	21	-4	11
COc1cc(CC(=O)OCC(=O)NC2CC2)cc(OC)c1OC	-4	11	i	1	46*	-7
O=C(NCc1ccccc1)N1CCOCC1	3	0	i	8	-1	5
CN(C(=O)c1nc(-c2ccccc2)n(-c2ccccc2)n1)C1CCS(=O)(=O)C1 (stereo unspecified)	/	/	i	/	-1	/
O=C(O)c1ccccc1S	-9	/	/	17	/	8
O=C(CNC(=O)c1ccco1)OCN1C(=O)c2ccccc2C1=O	-9	-4	i	10	28*	-4
CCNS(=O)(=O)c1ccc(CCC(=O)N2CCN(C(=O)OCC)CC2)cc1	/	/	i	/	-2	/
CCOc1ccc(NC(=O)CSc2nccn(-c3ccc4c(c3)OCCO4)c2=O)cc1	/	/	i	/	8	/
O=C(Oc1ccc2c(=O)c(Cl)coc2c1)c1cccnc1	-10	23	i	30	-1	66*
COc1ccccc1N1CCN(C(=O)c2cccc(C(=O)N3CCN(c4ccccc4OC)CC3)c2)CC1	/	/	/	/	2	/
Cn1cc(C(=O)NS(=O)(=O)Nc2ccc(Br)cc2)c2ccccc21	/	/	i	/	0	/
CCN(CC)CCCNC1=C(Cl)C(=O)c2ccccc2C1=O	/	-1	i	11	17*	0
CCC(C)NC(=S)NNC(=O)c1ccncc1 (stereo unspecified)	3	-9	i	12	20*	24
CC1=Nc2ccccc2/C1=C/c1nc(-c2ccc(C)s2)oc1O	10	-1	i	12	25*	6
O=C(Nc1ccc(NC(=O)c2ccco2)cc1)c1ccco1	/	/	i	/	-2	/
CCOC(=O)c1c(C)[nH]c(C(=O)COC(=O)CNC(=O)c2ccccc2Cl)c1C	-1	1	i	12	-5	2
Cc1ccc(C(=O)N2C(CC(=O)Nc3ccc(Cl)cc3)C(=O)NC3CCCCC32)cc1 (stereo unspecified)	18	50*	i	11	3	-3
COc1ccc(NS(=O)(=O)c2cccc(C(=O)N(C)Cc3cccs3)c2)cc1	/	/	i	/	27*	/
Cc1c(N=c2c(=O)c3ccccc3c2=O)c(=O)n(-c2ccccc2)n1C	-26	2	i	15	56*	10
CC(Sc1nncn1C)C(=O)NCc1ccc2c(c1)OCO2 (stereo unspecified)	27	77*	i	28	2	32
O=C(O)c1cn(C2CCCCC2)c2ccccc2c1=O	4	-3	i	7	-2	-6
C=C(C)COc1ccc(-c2[nH]ncc2Oc2cccc(OC)c2)c(O)c1	63*	20	i	29	3	2
CC(=O)c1c(C)nc(-c2ccccc2)nc1N	3	-4	+	8	-2	-2
COC(=O)Cc1ccc(NC(=S)N2CCN(CCO)CC2)cc1	/	/	i	/	-2	/
COc1cc(C(=O)OCC(C)=O)ccc1OCc1c(C)noc1C	42*	/	i	38	/	42*

Source: PubChem
